# Experimental data gathered from unrelated publications.
# Target: Serine/threonine-protein kinase Sgk1 (SGK1, Homo sapiens, UniProt O00141)
# Sequence (O00141 1-431, as in one of the studies): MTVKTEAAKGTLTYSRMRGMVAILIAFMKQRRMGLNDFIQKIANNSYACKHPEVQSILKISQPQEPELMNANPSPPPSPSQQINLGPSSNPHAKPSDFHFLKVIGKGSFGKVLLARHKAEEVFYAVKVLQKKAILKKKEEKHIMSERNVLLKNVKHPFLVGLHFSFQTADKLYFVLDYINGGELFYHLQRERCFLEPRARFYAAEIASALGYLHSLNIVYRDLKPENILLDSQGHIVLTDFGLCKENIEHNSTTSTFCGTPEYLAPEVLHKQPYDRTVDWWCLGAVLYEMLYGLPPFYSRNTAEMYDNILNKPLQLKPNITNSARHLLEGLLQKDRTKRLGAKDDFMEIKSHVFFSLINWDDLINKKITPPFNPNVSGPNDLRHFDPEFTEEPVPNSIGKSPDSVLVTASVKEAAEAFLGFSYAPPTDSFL
Structure (SMILES),observed,mode,technique,tested at,endpoint,result
CNc1cccc2cc(C(=O)Nc3ccc(C(=O)O)cc3)c(=O)[nH]c12,enzyme activity,inhibitor,,10 µM,inhibition,8.2%
O=C1NC(=O)c2cc(Nc3ccc(F)cc3)c(Nc3ccc(F)cc3)cc21,cell-free assay,,,0.5 µM,remaining signal,103%
Nc1nc(NC2CCCCC2)sc1C(=O)c1ccccc1,enzyme activity,inhibitor,,10 µM,remaining activity,81%
CN(C)C1CCN(CC#Cc2nn(C3CCCC3)c3nc(NCc4ccccc4)ncc23)C1 (centres unmarked),enzyme activity,inhibitor,FRET,10 µM,inhibition,20%
O=C1Nc2ccc(Cl)cc2C1=Cc1cc(Cl)c(O)c(Cl)c1,cell-free assay,,,0.5 µM,remaining signal,91.3%
CN(C(=O)c1ccccc1)c1cc(N(C)c2ccc3c(c2)CCc2ccc(C(=O)NCCN4CCOCC4)cc2C3=O)ccc1F,cell-free assay,,competition with immobilised ligand,1 µM,remaining binding,100%
CNC(=O)c1cc(Oc2ccc(NC(=O)Nc3ccc(Cl)c(C(F)(F)F)c3)cc2)ccn1,enzyme activity,inhibitor,,10 µM,inhibition,-21%
O=C(N1CCS(=O)(=O)CC1)N1C[C@H](c2ccc(OC(F)(F)F)cc2)C[C@H](c2nc(C3CC3)no2)C1,cell-free assay,,competition with immobilised ligand,1 µM,remaining binding,91%
Nc1ncnc2occ(-c3ccc(NC(=O)Nc4cc(C(F)(F)F)ccc4F)cc3)c12,cell-free assay,inhibitor,,20 µM,remaining signal,10%
CC/C(=N\NC(=O)C(C)Nc1ccccc1)c1ccc(O)c(C)c1O (centres unmarked),enzyme activity,inhibitor,,0.1 µM,inhibition,44.6%
O=C(NS(=O)(=O)c1ccc(NCC2CCOCC2)c([N+](=O)[O-])c1)c1ccc(N2CCN(Cc3ccc(C(F)(F)F)cc3-c3ccc(Cl)cc3)CC2)cc1Oc1cnc2[nH]ccc2c1,cell-free assay,,competition with immobilised ligand,1 µM,remaining binding,88%
FC(F)(F)Oc1cccc(-c2cnc3ccc(-c4ccncc4)nn23)c1,enzyme activity,inhibitor,radiometric,1 µM,activity vs control,103%
Cc1ccc(Nc2nccc(N(C)c3ccc4c(C)n(C)nc4c3)n2)cc1S(N)(=O)=O,enzyme activity,inhibitor,,10 µM,inhibition,-2%
Cc1cc(NC(=O)c2cccc3cc(-c4cccc5[nH]nc(N)c45)ccc23)ccc1F,enzyme activity,inhibitor,,0.1 µM,activity vs control,87%
CSc1cccnc1N1CCN(Cc2nc3ccccc3[nH]2)CC1,cell-free assay,,competition with immobilised ligand,1 µM,remaining binding,82%
COc1cc2ncnc(Nc3ccc(Oc4ccccc4)cc3C)c2cc1OC,enzyme activity,inhibitor,,1 µM,inhibition,8%
Oc1cccc(-c2nc(N3CCOCC3)c3oc4ncccc4c3n2)c1,enzyme activity,inhibitor,,10 µM,remaining activity,92%
CC(C)(C)c1nc2c(s1)c1nc(N)ncc1c1ccc(NS(=O)(=O)c3c(F)cccc3F)c(F)c12,enzyme activity,inhibitor,radiometric,1 µM,remaining activity,87%
O=[N+]([O-])c1cccc2[nH]c(CNc3nc(N4CCOCC4)nc4c3ncn4-c3ccsc3)nc12,binding,,competition with immobilised ligand,10 µM,binding vs control,57%
O=C(Nc1cnn(-c2csc(C(=O)NC3COC3)c2)c1)Nc1c(F)cccc1Cl,enzyme activity,inhibitor,,5 µM,remaining activity,95.4%
CCCOc1ccc(OC)c(F)c1C(=O)c1ccc(C(=O)N[C@@H]2CNC[C@H]2NC(=O)c2ccc3[nH]ncc3c2)cc1,enzyme activity,inhibitor,,0.1 µM,remaining activity,64%
Cc1nc(C2CCN(C(=O)c3ccc(OC(F)(F)F)cc3N)CC2)c2ncc(N3CCN(C)CC3)cc2n1,cell-free assay,,competition with immobilised ligand,1 µM,remaining binding,100%
CC(C)(O)[C@H]1CC[C@H](Nc2ccc3ncc(-c4cccc(C(F)(F)F)c4)n3n2)CC1,enzyme activity,inhibitor,,1 µM,remaining activity,99.4%
COc1cc(Nc2cnc(C#N)c(O[C@H](C)CN(C)C)n2)ncc1-c1cnn(C)c1,enzyme activity,inhibitor,radiometric,10 µM,remaining activity,22%
COc1cc(-c2cn(C3CCc4ccccc4N(CC(F)(F)F)C3=O)nn2)ccc1-n1ccc(C)n1 (centres unmarked),cell-free assay,,competition with immobilised ligand,1 µM,remaining binding,88%
O=C(Nc1cnn(-c2csc(C(=O)NC3COC3)c2)c1)Nc1ccccc1Cl,enzyme activity,inhibitor,,5 µM,remaining activity,93.7%
COc1cc(/C=C/C(=O)CC(=O)/C=C/c2ccc(O)c(OC)c2)ccc1O,enzyme activity,inhibitor,,1 µM,activity vs control,82%
O=C1CCc2cc(Nc3cc(OC4CCOCC4)c([N+](=O)[O-])cc3Cl)ccc2N1,cell-free assay,,competition with immobilised ligand,1 µM,remaining binding,100%
CN1CC(Oc2cnc(C#N)cc2-c2ccn3nc(NC(=O)C4CC4)cc3c2)C1,enzyme activity,inhibitor,,1 µM,inhibition,3%
CC1=C(C#N)C(c2ccc3c(c2)c(NC(=O)c2ccccc2C)nn3C)C(C#N)=C(C)N1,cell-free assay,,competition with immobilised ligand,1 µM,remaining binding,89%
CNCc1ccc(-c2cc(-c3nc(-c4ccc(S(=O)(=O)C(C)C)cc4)cnc3N)on2)cc1,enzyme activity,inhibitor,,2 µM,inhibition,0%
Cc1ccc(NC(=O)c2ccc(C)c(C(F)(F)F)c2)cc1C#Cc1nn(C2CCC(O)CC2)c2ncnc(N)c12 (centres unmarked),cell-free assay,,,10 µM,remaining signal,90%
Cn1c(=O)n(-c2ccc(C(C)(C)C#N)cc2)c2c3cc(-c4cnc5ccccc5c4)ccc3ncc21,enzyme activity,inhibitor,,10 µM,remaining activity,98%
CC[C@H](CO)Nc1nc(NCc2ccccc2)c2ncn(C(C)C)c2n1,cell-free assay,,,0.5 µM,remaining signal,120%
CCN(CC)CCNC(=O)c1c(C)[nH]c(/C=C2\C(=O)Nc3ccc(F)cc32)c1C,enzyme activity,inhibitor,,0.3 µM,inhibition,28%
